# DENV2 CPE = protects cells from dengue virus 2 cytopathic effect; CPE inhibition, % at 9.99 µM; 1.7% of 350,000 active; DENV2-infected cells, cytopathic effect rescue, plate reader; in the data active = CPE inhibition above about 20%, passing the limit was not always enough; inconclusive = no clear call, values can overlap the other calls; tested in BHK-21 cells
# SIRT5 block = sirtuin-5 (human) deacylase inhibition; Purified SirT5, succinyl-peptide AMC, trypsin-coupled fluorescence; AID 652115; inhibition, % at 15 µM; 1.1% of 330,000 active; Q9NXA8; in the data active = inhibition above about 15%; inconclusive = no clear call, values can overlap the other calls
# E-sel inducer = E-selectin induction on HUVECs; P16581; AID 686992; HUVEC E-selectin immunofluorescence imaging; normalized: neutral wells 0, TNF-alpha wells 100; 0.37% of 260,000 active; activation, % at 7.58 µM;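 active = mean E-selectin-positive cell signal at least 10% of the positive control, reached in at least 60% of replicates, without over 20% cell loss; inconclusive = no rule given, readout overlaps actives, possibly toxicity-flagged; inactive = the rest, including those meeting only one limit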
# Target sequence (P16581 whole entry, looked up): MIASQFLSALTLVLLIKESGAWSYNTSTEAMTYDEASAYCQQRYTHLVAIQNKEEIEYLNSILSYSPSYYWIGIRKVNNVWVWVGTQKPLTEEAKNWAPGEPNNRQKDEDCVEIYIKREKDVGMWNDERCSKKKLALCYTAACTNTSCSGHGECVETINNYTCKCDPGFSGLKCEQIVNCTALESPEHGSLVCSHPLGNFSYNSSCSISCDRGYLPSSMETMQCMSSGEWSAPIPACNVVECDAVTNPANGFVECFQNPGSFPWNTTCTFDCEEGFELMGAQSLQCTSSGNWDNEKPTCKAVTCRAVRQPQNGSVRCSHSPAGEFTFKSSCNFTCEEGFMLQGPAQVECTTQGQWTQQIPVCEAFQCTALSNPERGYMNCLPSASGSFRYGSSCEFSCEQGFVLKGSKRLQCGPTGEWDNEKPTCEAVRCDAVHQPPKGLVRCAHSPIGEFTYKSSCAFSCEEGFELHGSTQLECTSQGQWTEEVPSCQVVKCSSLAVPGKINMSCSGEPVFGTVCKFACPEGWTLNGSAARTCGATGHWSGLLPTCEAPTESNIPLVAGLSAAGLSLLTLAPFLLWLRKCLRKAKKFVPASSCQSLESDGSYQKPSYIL
#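 Read-out: % PE-positive cells | Test system: HUVEC | Doses: One compound dose added by pin transfer | Buffer or medium: EGM-2 over gelatin coat | Signal: Immunofluorescence imaging | Benchmarks: TNF-alpha, DMSO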
# Hits are given with their value; - = inactive; ? = inconclusive; . = no result shown. In the library only some 2.8% were active in any assay of this set; here they are far more common.
SMILES,DENV2 CPE,SIRT5 block,E-sel inducer
CCCc1cn([C@H]2C[C@@H]3O[C@@H](CO)CC[C@@H]3O[C@@H]2CCc2ccc(-c3ccc(OC)cc3)cc2)nn1,-,.,.
COc1ccc(NC(=O)Nc2ccc3c(c2)C(=O)N([C@H](C)CO)C[C@@H](C)[C@H](CN(C)Cc2ccc(C(=O)O)cc2)OCCCC[C@H](C)O3)cc1,-,-,-
C[C@@H]1CN([C@H](C)CO)C(=O)c2cccc(NC(=O)c3cnccn3)c2O[C@@H]1CN(C)C(=O)NC1CCCCC1,.,.,-
C[C@@H]1CN([C@H](C)CO)C(=O)c2cccc(NC(=O)NC3CCCCC3)c2O[C@@H]1CN(C)C(=O)Nc1ccccc1,-,-,.
CCCN1[C@@H]2c3ccc(-c4cccnc4)c(=O)n3C[C@@H]2[C@@H](CO)[C@@H]1C(=O)NC1CCCC1,-,-,-
O=C(C[C@@H]1CC[C@H](NC(=O)Nc2ccccc2F)[C@H](CO)O1)NCc1ccc(F)cc1,-,-,-
COc1ccccc1-c1ccc2c(c1)O[C@H](CN(C)S(=O)(=O)c1ccc(C)cc1)[C@H](C)CN([C@H](C)CO)S2(=O)=O,-,-,-
O=C(c1ccccn1)N1C[C@H]2[C@@H](c3ccccc31)[C@@H](CO)N2C(=O)C1CCOCC1,-,-,-
Cc1ccc(S(=O)(=O)Nc2ccc3c(c2)C(=O)N([C@H](C)CO)C[C@@H](C)[C@H](CN(C)S(=O)(=O)c2cccs2)OCCCC[C@H](C)O3)cc1,?,17,-
COC(=O)[C@@H]1[C@@H](CO)[C@@H]2Cn3c(ccc(C4=CCCC4)c3=O)[C@@H]2N1C(=O)C1CCCC1,-,-,-
Cc1[nH]c(C)c(S(=O)(=O)N2CCN(c3ccccc3)CC2)c1C(=O)N1CCCC1,-,-,.
COc1ccc(CNC(=O)C[C@@H]2CC[C@@H](NC(=O)c3cccc(F)c3)[C@H](CO)O2)cc1,-,-,-
CCOc1ccc(CCNC(=O)CN2C(=O)NC3(CCCCCC3)C2=O)cc1OCC,-,-,.
O=C(C[C@@H]1CC[C@H]2[C@@H](COC[C@H](O)CN2S(=O)(=O)c2cccc(Cl)c2)O1)Nc1ccccc1,-,.,-
CC=Cc1ccc2n(c1=O)C[C@@H]1[C@@H](CO)[C@H](C(=O)NCc3ccccc3F)N(CC)[C@H]21 (mixture of isomers),-,16,-
CCCCCCCCN1C(=O)[C@H](CC(=O)NCc2cccc3ccccc23)C[C@@]2(C(=O)OCC)CCC=C12,-,16,-
CO[C@@H]1CN(C)C(=O)c2ccc(NS(=O)(=O)c3ccc(Cl)cc3)cc2OC[C@H](C)NC[C@@H]1C,-,-,-
C[C@H]1CN([C@@H](C)CO)C(=O)c2cccc(NS(=O)(=O)c3ccc(Cl)cc3)c2O[C@@H]1CN(C)Cc1ccncc1,-,-,-
O=C1Nc2ccccc2-c2nnnn2C1N1CCCC1 (stereo not drawn),-,17.9,-
CCc1ccc(Nc2n[n+](-c3ccccc3)c(-c3ccc(C(=O)O)cc3)s2)cc1,22.9,.,.
COC(=O)[C@@]1(CCS(=O)(=O)c2ccccc2)N=C(c2ccc(OCCCO)cc2)O[C@H]1c1ccccc1CN=[N+]=[N-],21.6,-,.
O=C(NC(=S)N1CCN(c2ccccc2)CC1)c1c(F)cccc1F,74.5,-,-
CCS(=O)(=O)NCC[C@H]1CC[C@H](NC(=O)C2CCCCC2)[C@@H](CO)O1,.,.,-
C[C@H](CO)N1C[C@H](C)[C@H](CN(C)C(=O)Nc2ccc(-c3ccccc3)cc2)OCc2ccccc2-c2c(n(C)c3ccccc23)C1=O,88,-,-
COc1ccccc1OCC(=O)Nc1ccc(S(=O)(=O)N2CCN(C)CC2)cc1,-,-,333.2
SMILES,DENV2 CPE,SIRT5 block,E-sel inducer
O=C(C[C@@H]1CC[C@H](NC(=O)Nc2cc(F)ccc2F)[C@H](CO)O1)Nc1ccccc1,-,-,-
NC(=O)CC(NC(=O)Cc1cccc2ccccc12)c1ccc(NCCc2ccccc2F)c([N+](=O)[O-])c1 (stereo not drawn),21,.,.
COc1ccc(S(=O)(=O)Nc2ccc3c(c2)C(=O)N([C@H](C)CO)C[C@H](C)[C@@H](CN(C)S(=O)(=O)c2c(C)noc2C)OCCCC[C@H](C)O3)cc1,-,-,.
CC(C)NC(=O)N1[C@H](CN(C)C(=O)c2ccccc2)[C@@H](c2ccccc2)[C@@H]1CO,-,18,-
C[C@@H]1CCCCO[C@H](CN(C)C(=O)Cc2ccccc2)[C@@H](C)CN([C@H](C)CO)C(=O)c2cc(NC(=O)Nc3cccc4ccccc34)ccc2O1,-,-,-
C=CCOc1ccc(C=NNc2ccc(S(=O)(=O)Nc3ccccc3C(=O)O)cc2[N+](=O)[O-])cc1OC,-,-,-
COc1ccc(NC(=O)N(C)C[C@H]2Oc3ccc(NS(=O)(=O)c4ccccc4)cc3C(=O)N([C@H](C)CO)C[C@H]2C)cc1,-,-,.
CN(C)CC#Cc1cccc(-c2nc(C(=O)N[C@@H]3CCN(Cc4ccccc4)C3)cc3c2[C@@H](CCO)N(S(=O)C(C)(C)C)C3)c1 (stereo partly drawn),-,-,.
Cc1ccc(S(=O)(=O)N[C@H]2CC[C@H](CCNC(=O)C3CCOCC3)O[C@@H]2CO)cc1,25,-,-
COCCCN1C(=O)[C@@]2(Cc3ccccc31)c1ccccc1C(=O)N(Cc1ccccc1)[C@H]2c1ccc(CO)cc1,23,-,.
COCCNC(=O)c1ccc2c3n(nc2c1)-c1ccc(Cl)cc1CO3,121.8,.,-
C[C@@H]1CCCCO[C@H](CN(C)C(=O)Nc2cccc3ccccc23)[C@H](C)CN([C@@H](C)CO)C(=O)c2cc(NC(=O)Nc3ccc4c(c3)OCO4)ccc2O1,-,-,-
O=C(O)C[C@H]1C[C@@H]2c3cc(NS(=O)(=O)c4ccccc4)ccc3O[C@@H]2[C@H](CO)O1,-,-,-
COc1ccc(OC)c(NC(=O)C2CCN(C(=O)c3cccs3)CC2)c1,-,22.1,-
C[C@H](NC(=O)N(C)C[C@H]1OCc2ccccc2-c2c(n(C)c3ccccc23)C(=O)N([C@H](C)CO)C[C@H]1C)c1ccccc1,32,-,.
C[C@@H]1CN([C@@H](C)CO)C(=O)c2cc(NC(=O)c3ccccc3)ccc2O[C@@H](C)CCCCO[C@H]1CN(C)S(=O)(=O)c1cn(C)cn1,-,-,-
Cc1ccccc1S(=O)(=O)N1CC(=O)N2[C@@H](CO)[C@H](c3ccc(C#CCN(C)C)cc3)[C@@H]2C1,-,-,-
COc1cc(C(C)=O)ccc1OCc1cn(CC(=O)c2ccc(O)cc2)nn1,-,20.9,-
C[C@H](O)C#Cc1ccc2c(c1)O[C@H](CN(C)Cc1ccccc1)[C@@H](C)CN([C@H](C)CO)S2(=O)=O,-,-,-
COc1ccc(CN(C)C[C@@H]2Oc3ccc(NC(=O)Nc4ccc5c(c4)OCO5)cc3C(=O)N([C@@H](C)CO)C[C@@H]2C)cc1,-,-,-
Cc1noc(C)c1S(=O)(=O)Nc1ccc2c(c1)C(=O)N([C@@H](C)CO)C[C@@H](C)[C@H](CN(C)Cc1ccncc1)OCCCC[C@H](C)O2,-,-,-
O=C(Nc1ccc(F)cc1)N[C@H]1C=C[C@H](CC(=O)N2CCOCC2)O[C@@H]1CO,-,-,-
Cc1noc(C)c1S(=O)(=O)Nc1ccc2c(c1)C(=O)N([C@@H](C)CO)C[C@@H](C)[C@@H](CN(C)S(=O)(=O)c1ccc(F)cc1)O2,-,-,-
CCCNC(=O)Nc1ccc2c(c1)C(=O)N(C)C[C@H](OC)[C@H](C)CN(C(=O)C1CCCCC1)[C@H](C)CO2,.,.,-
Cc1ccc(OCc2nc(-c3cccnc3)no2)cc1C,-,-,424
Cc1ccc(S(=O)(=O)Nc2ccc3c(c2)C(=O)N([C@H](C)CO)C[C@H](C)[C@@H](CN(C)S(C)(=O)=O)OCCCC[C@@H](C)O3)cc1,-,-,-
